Results: ChEMBL document CHEMBL4261508, “Pyrazolo[3,4-d]pyrimidines as sigma-1 receptor ligands for the treatment of pain. Part 2: Introduction of cyclic substituents in position 4” (Medchemcomm, 2017)

What was measured:
Cavia porcellus = species: Cavia porcellus; experiment: Displacement of [3H]-DTG from sigma2 receptor in guinea pig brain membranes at 1 uM after 120 mins in presence of sigma1 […] (+)-SKF10047 by microbeta scintillation counting method relative to control; format: cell membranes; conditions: Membrane
Procedure, shortened: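 σ2R binding in guinea pig brain membranes with [³H]-di-o-tolylguanidine as radioligand. Compound tested at 1 μM as % inhibition. Mean of two determinations.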

[1] = molecular target: Sigma non-opioid intracellular receptor 1 (Homo sapiens, UniProt Q99720); experiment: Displacement of [3H]-(+)-pentazocine from recombinant human sigma1 receptor expressed in HEK293 cell membranes after 120 mins by microbeta scintillation counting method
[2] = Stability of the compound assessed as drug degradation at pH 7.4; format: physicochemical; conditions: buffer
Procedure, shortened: (§1)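 Chemical stability measured by LC/MS. A 10 mM DMSO stock of compound was diluted into phosphate buffer pH 7.4 or 0.01 M HCl pH 2.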

[3] = Stability of the compound assessed as drug degradation at pH 2; format: physicochemical; conditions: buffer; procedure, shortened: as §1

Chain of Sigma non-opioid intracellular receptor 1 (Q99720 whole entry): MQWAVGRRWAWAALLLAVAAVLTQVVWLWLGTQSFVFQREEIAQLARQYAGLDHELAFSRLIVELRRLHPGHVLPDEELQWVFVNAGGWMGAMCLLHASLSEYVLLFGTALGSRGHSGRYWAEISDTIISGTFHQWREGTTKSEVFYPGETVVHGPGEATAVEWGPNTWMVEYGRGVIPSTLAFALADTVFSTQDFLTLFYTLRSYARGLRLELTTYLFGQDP

An inhibition (Cavia porcellus) of 67% and a Ki [1] of 108 nM were found for `FC1(F)CCN(c2ncnc3c2cnn3CCN2CCCCC2)CC1` in this work.
An inhibition (Cavia porcellus) of 73% and a Ki [1] of 112 nM were found for `Fc1cc(Cl)ccc1-c1ncnc2c1cnn2CCN1CCCCC1` in this work.
An inhibition (Cavia porcellus) of 86% and a Ki [1] of 125 nM were found for `FC(F)(F)c1ccccc1-c1ncnc2c1cnn2CCN1CCCCC1` in this work.
A Ki [1] of 137 nM was found for `Cn1nc(C(F)(F)F)cc1-c1ncnc2c1cnn2CCN1CCCCC1` in this work.
A Ki [1] of 740 nM was found for `Cc1ccc(C)n1-c1ncnc2c1cnn2CCN1CCCCC1` in this work.
A Ki [1] of 6190 nM was found for `O=C1CCCN1c1ncnc2c1cnn2CCN1CCCCC1` in this work.
In the case of `CC(C)(C)C(=O)Nc1ncnc2c1cnn2CCN1CCCCC1`, the Stability [2] is reported as “Stable” and the Stability [3] is reported as “Stable”.
A Ki [1] of 13800 nM was found for `c1cn(-c2ncnc3c2cnn3CCN2CCCCC2)cn1` in this work.
In the case of `Clc1ccccc1-c1ncnc2c1cnn2CCN1CCCCC1`, the Stability [2] is reported as “Stable”, the inhibition (Cavia porcellus) is reported as 92% and the Stability [3] is reported as “Stable”. It also gave a Ki [1] of 76 nM.
A Ki [1] of 25800 nM was found for `CNC1CCN(c2ncnc3c2cnn3CCN2CCCCC2)C1` (stereo unspecified) in this work.
For `Cc1noc(C)c1-c1ncnc2c1cnn2CCN1CCCCC1`, the Stability [2] was “Stable”, the Stability [3] was “Stable” and the Ki [1] was 72 nM.
An inhibition (Cavia porcellus) of 69% and a Ki [1] of 100 nM were found for `c1ccc(-c2ncnc3c2cnn3CCN2CCCCC2)cc1` in this work.
With `Fc1ccc(-c2ncnc3c2cnn3CCN2CCCCC2)cc1C(F)(F)F` the Stability [2] was “Stable”, the inhibition (Cavia porcellus) was 87% and the Stability [3] was “Stable”. The Ki [1] was 57 nM.
An inhibition (Cavia porcellus) of 81% and a Ki [1] of 300 nM were found for `CCOc1ccccc1-c1ncnc2c1cnn2CCN1CCCCC1` in this work.
For `Clc1ccc(-c2ncnc3c2cnn3CCN2CCCCC2)s1`, the Stability [2] was “Stable”, the Stability [3] was “Stable” and the Ki [1] was 35 nM.
For `Cn1cccc1-c1ncnc2c1cnn2CCN1CCCCC1`, the Stability [2] was “Stable”, the Stability [3] was “Stable” and the Ki [1] was 31 nM.
A Ki [1] of 715 nM was found for `Cn1cncc1-c1ncnc2c1cnn2CCN1CCCCC1` in this work.
A Ki [1] of 112 nM was found for `COc1ncccc1-c1ncnc2c1cnn2CCN1CCCCC1` in this work.
For `Cc1cccc(-c2ncnc3c2cnn3CCN2CCCCC2)c1`, the Stability [2] was “Stable”, the inhibition (Cavia porcellus) was 82% and the Stability [3] was “Stable”. It also gave a Ki [1] of 82 nM.
A Ki [1] of 1720 nM was found for `c1cc(-c2ncnc3c2cnn3CCN2CCCCC2)ccn1` in this work.
A Ki [1] of 732 nM was found for `Cc1ncccc1-c1ncnc2c1cnn2CCN1CCCCC1` in this work.
With `Cc1ccc(C)c(-c2ncnc3c2cnn3CCN2CCCCC2)c1` the Stability [2] was “Stable”, the inhibition (Cavia porcellus) was 89% and the Stability [3] was “Stable”. The Ki [1] was 63 nM.
A Ki [1] of 23800 nM was found for `c1coc(-c2ncnc3c2cnn3CCN2CCCCC2)n1` in this work.
A Ki [1] of 1830 nM was found for `c1csc(-c2ncnc3c2cnn3CCN2CCCCC2)n1` in this work.
An inhibition (Cavia porcellus) of 58% and a Ki [1] of 531 nM were found for `COc1ccc(-c2ncnc3c2cnn3CCN2CCCCC2)cc1` in this work.
A Ki [1] of 666 nM was found for `c1ccc2c(-c3ncnc4c3cnn4CCN3CCCCC3)cncc2c1` in this work.
